The target of assay [1] is T1, Mu-type opioid receptor (Cavia porcellus, UniProt P97266). In words: Binding affinity of Opioid receptor mu 1 by the displacement of mu-selective [3H]DAGO from brain membrane preparations. Summed up:
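Competitive displacement of the μ-selective radioligand [3H]DAGO from brain membrane preparations ([…]). Affinity taken from ligand displacement.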

Assay [2] is filed under the species Cavia porcellus. In words: Ke value for naloxone versus compound in the guinea pig ileum (GPI) in order to distinguish between mu- and delta-mediated effects. Format: functional. Put shortly:
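Electrically stimulated guinea pig ileum. Naloxone antagonism measured against each agonist and expressed as a Ke, used to tell μ- from δ- or κ-mediated effects.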

The species named for assay [3] is Cavia porcellus. Kind of assay: Opioid agonist potencies was determined by electrically stimulated guinea pig ileum (GPI). Format: functional.
Assay [4] is filed under the species Mus musculus. Kind of assay: Opioid agonist potencies was determined by mouse vas deferens (MVD). The class given is functional.
The test system of assay [5] is Mus musculus. Kind of assay: Analgesic potency (antinociceptive activity) (administered icv) at peak time of 20 min in male Swiss-Webster mice. The class given is functional. Put shortly:
(§1)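 Intracerebroventricular dosing in male Swiss-Webster mice. Antinociception scored by the acetic acid writhing test at the peak time of analgesia, 10 or 20 min after injection depending on compound.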

Assay [6] deals with Mus musculus. In words: Analgesic potency (antinociceptive activity) (administered icv) at peak time of 10 min in male Swiss-Webster mice. Format: functional. Put shortly: as §1
The target in assay [7] is T1, Mu-type opioid receptor. Kind of assay: Binding affinity of Opioid receptor mu 1 mu 1 by the displacement of mu-selective [3H]DAGO from brain membrane preparations.

pIC50, pKi: −log10 of the molar value. Where a SMILES comes first, the peptide text is derived from it. Side-chain parts run from the residue outwards. The star is where a group is joined. Oxymorphamine(6α) = CN1CC[C@]23c4c5ccc(O)c4O[C@H]2[C@@H](N*)CC[C@@]3(O)[C@H]1C5

T1 sequence (P97266 whole entry): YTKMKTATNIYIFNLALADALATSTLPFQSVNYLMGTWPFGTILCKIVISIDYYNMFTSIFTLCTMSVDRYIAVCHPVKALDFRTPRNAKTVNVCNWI

Molecule `CC(=O)N[C@H]1CC[C@@]2(O)[C@H]3Cc4ccc(O)c5c4[C@@]2(CCN3C)[C@H]1O5` gave a pKi on Mu-type opioid receptor [1] of 8.74. The molecule further registered a Ke in the assay listed under Cavia porcellus [2] of 0.88 nM. The pIC50 in the assay filed under Cavia porcellus [3] was 6.87; in the assay filed under Mus musculus [4], 6.78. In the assay with Mus musculus [5], the ED50 is 5.4 nM.
For `CC(C)C[C@H](NC(=O)[C@H](Cc1ccccc1)NC(=O)CNC(=O)[C@H](CCC(=O)NCC(=O)NCC(=O)N[C@H]1CC[C@@]2(O)[C@H]3Cc4ccc(O)c5c4[C@@]2(CCN3C)[C@H]1O5)NC(=O)[C@@H](N)Cc1ccc(O)cc1)C(=O)O` (H-YE([Gly-Gly-Oxymorphamine(6α)])GFL-OH) the same measures were 7.95, 1.32 nM, 7.24, 7.32 and 5 nM.
As to `CC(C)C[C@H](NC(=O)[C@H](Cc1ccccc1)NC(=O)CNC(=O)CNC(=O)[C@@H](N)Cc1ccc(O)cc1)C(=O)O` [ENKEPHALIN], the Ke in the assay filed under Cavia porcellus [2] turned out to be 1.53 nM.
`CC(C)C[C@H](NC(=O)[C@H](Cc1ccccc1)NC(=O)CNC(=O)[C@H](CCC(=O)NCC(=O)NCC(N)=O)NC(=O)[C@@H](N)Cc1ccc(O)cc1)C(=O)O` (H-YE([Gly-Gly-NH2])GFL-OH) gave a pKi at Mu-type opioid receptor [1] of 7.28. The molecule further had a Ke in the assay listed under Cavia porcellus [2] of 2.32 nM. The pIC50 in the assay filed under Cavia porcellus [3] is 6.22; in the assay listed under Mus musculus [4], 7.21. In addition, the ED50 with Mus musculus [6] is 60 nM.
For the molecule `CC(=O)NCC(=O)NCC(=O)N[C@H]1CC[C@@]2(O)[C@H]3Cc4ccc(O)c5c4[C@@]2(CCN3C)[C@H]1O5`, the pKi on Mu-type opioid receptor [1] was 8.26. For the same molecule, in the assay listed under Cavia porcellus [2], the Ke was 1.55 nM. Further, the pIC50 in the assay filed under Cavia porcellus [3] was 7.08; in the assay filed under Mus musculus [4], 7.11. The ED50 with Mus musculus [5] is reported as 3.1 nM.
In the assay filed under Cavia porcellus [2], H-YQGFL-OH had a Ke of 1.63 nM. For the same molecule, the results for the pIC50 in the assay filed under Cavia porcellus [3] and in the assay listed under Mus musculus [4] were 6.68 and 6.91, respectively. The molecule further showed a pKi on Mu-type opioid receptor [7] of 7.66. In addition, the ED50 in the assay on Mus musculus [6] is recorded as 84 nM.
As to `CN1CC[C@]23c4c5ccc(O)c4O[C@H]2C(=O)CC[C@@]3(O)[C@H]1C5` [OXYMORPHONE], the ED50 with Mus musculus [6] is 24 nM.
Take `CC(C)C[C@H](NC(=O)[C@H](Cc1ccccc1)NC(=O)CNC(=O)[C@H](CCC(=O)N[C@H]1CC[C@@]2(O)[C@H]3Cc4ccc(O)c5c4[C@@]2(CCN3C)[C@H]1O5)NC(=O)[C@@H](N)Cc1ccc(O)cc1)C(=O)O` (H-YE(Oxymorphamine(6α))GFL-OH): the pKi on Mu-type opioid receptor [1] was 7.72. Also, the Ke in the assay listed under Cavia porcellus [2] is on record as 1.02 nM. In addition, the negative logarithm of the IC50 (pIC50) in the assay filed under Cavia porcellus [3] is 8.12; in the assay filed under Mus musculus [4], 7.57. Further, in the assay with Mus musculus [5], the ED50 is recorded as 0.7 nM.

Usually pKi stands for the Ki on a negative log10 scale, so that one unit is a factor of ten. Read a low pKi as a large Ki. By pIC50 is commonly meant the negative decadic logarithm of the IC50, by convention in mol/L. Lower therefore signals a high IC50.

Source of the values: ChEMBL document CHEMBL1123636 (J Med Chem, 1987).
